Only some compounds are listed: those with a hit (about 3% of all), similar ones and a draw of the others.
Apaf-1 inh: blocks human Apaf-1 apoptosome activity. actives 0.71% (n = 330,000). reconstituted apoptosome caspase-3 activity, DEVD-Rh110 fluorescence. inhibition, % at 20 µM; active means inhibition of at least 40% at 20 µM;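 further: plate controls were DMSO wells for no effect and DEVD-CHO caspase inhibitor wells for full effect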
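Material: reconstituted apoptosome with Apaf-1, cytochrome c, caspase-9, procaspase-3, dATP / Buffer or medium: pH 7.5 Hepes buffer with CHAPS, BSA, DTT / Also added: cytochrome c with DEVD-Rh110 / Schedule: compound with Apaf-1, dATP, procaspase-3 30 min, then 50 min reaction, room temperature / Technique: rhodamine 110 fluorescence at Ex 480/Em 540 nm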
SENP7 block: inhibitors of human SENP7 protease. recombinant SENP7, Z-RLRGG-aminoluciferin luminescence, 40 min. inhibition, % at 5 µM. actives 1.5% (n = 330,000). AID 434973;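 active means inhibition above about 50% at the single test dose, limit read from the data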;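 further: plate controls were DMSO with enzyme for no effect and no enzyme buffer wells for full effect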
Target sequence (Q9BQF6 706-1050 limits assumed): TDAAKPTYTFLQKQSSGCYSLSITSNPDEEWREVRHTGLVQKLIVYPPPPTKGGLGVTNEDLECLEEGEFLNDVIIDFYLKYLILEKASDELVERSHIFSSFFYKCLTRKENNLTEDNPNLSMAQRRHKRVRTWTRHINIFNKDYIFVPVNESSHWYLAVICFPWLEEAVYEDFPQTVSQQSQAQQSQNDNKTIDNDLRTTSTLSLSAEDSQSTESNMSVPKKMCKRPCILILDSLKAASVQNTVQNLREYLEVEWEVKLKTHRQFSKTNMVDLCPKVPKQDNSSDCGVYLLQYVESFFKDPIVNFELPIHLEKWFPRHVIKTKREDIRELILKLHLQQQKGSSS
SENP6 block: inhibitors of human SENP6 protease | Q9GZR1 | Recombinant SENP6 catalytic domain, aminoluciferin luminescence | inhibition, % at 10 µM | actives 1.8% (n = 330,000);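 active means inhibition above about 50% at the single tested dose, limit read from the data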;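 further: plate controls were DMSO wells with enzyme for no effect and DMSO wells lacking enzyme for full effect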
SENP8 block-1: inhibitors of human SENP8 protease | Q96LD8 | recombinant SENP8, Nedd8 substrate fluorescence | inhibition, % at 20 µM | actives 0.64% (n = 360,000); in the data active means inhibition mostly above about 40%, no sharp cut-off; inactive means mostly below about 27%
Target sequence (Q96LD8 whole entry, looked up): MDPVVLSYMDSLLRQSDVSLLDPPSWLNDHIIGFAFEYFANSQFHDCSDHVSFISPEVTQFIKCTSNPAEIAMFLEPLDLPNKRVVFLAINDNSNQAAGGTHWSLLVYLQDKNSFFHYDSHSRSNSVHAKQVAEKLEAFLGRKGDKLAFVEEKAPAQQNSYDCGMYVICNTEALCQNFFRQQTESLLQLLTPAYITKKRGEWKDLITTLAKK
SENP8 block-2: inhibitors of human SENP8 protease; Q96LD8; purified SENP8, Z-RLRGG-aminoluciferin cleavage, luminescence; inhibition, % at 10 µM; actives 1.2% (n = 330,000); AID 2540; in the data active means inhibition above about 50%
UBC13 polyUb: blocks human UBC13 polyubiquitin chain formation | P61088 | TR-FRET | inhibition, % at 20 µM | actives 0.47% (n = 330,000) | AID 485273; in the data active means inhibition above about 45%, passing the limit was not always enough
Target sequence (P61088 whole entry, looked up): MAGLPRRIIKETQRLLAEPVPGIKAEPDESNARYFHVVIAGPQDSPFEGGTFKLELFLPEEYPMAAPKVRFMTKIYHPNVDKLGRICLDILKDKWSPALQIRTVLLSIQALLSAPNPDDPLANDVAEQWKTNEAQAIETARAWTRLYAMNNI
SENP8 confirm: human SENP8 inhibition, confirmed. shares compounds with SENP7 block. Recombinant SENP8, Z-RLRGG-aminoluciferin luminescence, 60 min. inhibition, % at 12.5 µM. actives 40% (n = 6,200);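 active means mean inhibition across replicates above about 50%, limit read from the data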
SENP6 confirm: human SENP6 inhibition, confirmed | shares compounds with SENP7 block | inhibition, % at 12.5 µM | recombinant SENP6, Z-RLRGG-aminoluciferin luminescence | actives 58% (n = 6,200)
SENP7 conf: confirmation of human SENP7 protease inhibitors | AID 488917 | recombinant SENP7, Z-RLRGG-aminoluciferin luminescence, 40 min | actives 69% (n = 6,200) | inhibition, % at 12.5 µM | shares compounds with SENP7 block
Casp3 SENP sel: selectivity test for SENP inhibitors: human caspase-3 inhibition. shares compounds with SENP7 block. inhibition, % at 12.5 µM. AID 488918. purified caspase-3, Z-DEVD-aminoluciferin luminescence, 60 min. actives 60% (n = 6,200);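 active means mean inhibition above about 50%, limit read from the data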;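 further: plate controls were enzyme with DMSO for no effect and wells without caspase-3 for full effect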
Luc interf: counter-screen for SENP inhibitors: luminescence interference; shares compounds with SENP7 block; Pre-incubated SENP8/Z-RLRGG-aminoluciferin, luciferase luminescence interference; inhibition, % at 12.5 µM; actives 39% (n = 6,200); AID 488919;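 active means mean inhibition above about 50% when retested at one dose, limit read from the data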;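 further: plate controls were DMSO wells with completed reaction for no effect and substrate without enzyme for full effect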
Numbers without * were called inactive; . = not tested or not shown.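 How the source made its calls, unless noted: active means mean inhibition above about 50% in the one-dose retest (limit read from the data); inactive means the rest.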

SMILES | Apaf-1 inh | SENP7 block | SENP6 block | SENP8 block-1 | SENP8 block-2 | UBC13 polyUb | SENP8 confirm | SENP6 confirm | SENP7 conf | Casp3 SENP sel | Luc interf
O=C(NC1C(=O)NNC1c1ccccc1)c1ccc(F)cc1 (centres undefined) | 33.7 | 5.6 | -9.2 | 37.7 | 2.7 | -0.7 | . | . | . | . | .
CN1CCc2c(sc(NC(=O)c3ccc4ccccc4c3)c2C(N)=O)C1 | 31.6 | 68.4* | 61.9* | -315.1 | 66.5* | 21.7 | 59.0* | 61.4* | 88.2* | 61.2* | 43.6
O=C(NC(=O)c1ccccc1)Nc1ccccc1 | 12.6 | 93.3* | 83.4* | 5.8 | 76.6* | -4.6 | 5.1 | 26.8 | 50.5* | 45.5 | 19.3
CS(=O)(=O)c1ccc2sc(NC(=O)c3cc4ccccc4o3)nc2c1 | -1.2 | 28.2 | 77.4* | -415.2 | 45.8 | 15.2 | -4.3 | -6.5 | 0.1 | 37.7 | 23.3
COc1ccc(OC(=O)c2cc3ccccc3o2)cc1 | 2.6 | 70.7* | 60.8* | 13.9 | -54.4 | 7.4 | 11.8 | 28.8 | 88.9* | 35.4 | 19.6
COc1ccc(C=CC(=O)c2ccc([N+](=O)[O-])cc2)cc1 | . | . | . | 5.3 | . | . | . | . | . | . | .
Cc1cc(-c2nc3cccnc3s2)ccc1NS(=O)(=O)c1cccs1 | 2.4 | 74.0* | 95.3* | -396.1 | 91.2* | 5.1 | 89.1* | 91.8* | 98.3* | 86.0* | 55.4*
O=C1CNC(=S)N1c1nc(-c2ccccc2)cs1 | 2.6 | 87.8* | 96.1* | 18.3 | 88.2* | -8.2 | -4.3 | 5.5 | 2.5 | 14.0 | 7.1
c1coc(-c2nc(-c3ccncc3)no2)c1 | 7.1 | 62.2* | 71.7* | -0.8 | 32.5 | -10.3 | 16.7 | 53.0* | 84.6* | 81.8* | 20.6
Cn1c(-c2ccccc2)cc2onc(-c3ccccc3)c2c1=O | 1.6 | 94.9* | 95.4* | 15.0 | 95.1* | 6.9 | 34.3 | 37.8 | 55.3* | 29.1 | 4.2
CCN(CC)c1ccc(C=C2SC(=S)NC2=O)cc1 | . | . | . | 38.5 | . | . | . | . | . | . | .
O=C(OCc1nc2ccccc2s1)c1ccccc1O | 9.4 | 86.2* | 91.9* | 2.6 | 84.6* | 1.1 | 88.7* | 90.5* | 97.7* | 83.3* | 74.3*
OC(c1cccc(CN2CCCCC2)c1)c1ncc(-c2cccc3ccccc23)[nH]1 (centres undefined) | . | . | . | -283.8 | . | . | . | . | . | . | .
O=C(Nc1cccc(O)c1)c1cc(-c2ccccc2Cl)on1 | 10.4 | 95.1* | 96.9* | 3.0 | 93.2* | 2.4 | 11.3 | 94.2* | 100.6* | 86.9* | 93.9*
O=c1c2ccccc2nnn1CSc1ccccc1 | 2.0 | 78.0* | 87.2* | 26.7 | 74.6* | -2.8 | 81.0* | 81.1* | 95.8* | 87.6* | 85.2*
COc1ccc(O)cc1CN1CCN(c2ncc(Cc3ccccc3)cn2)CC1 | . | . | . | 4.1 | . | . | . | . | . | . | .
COc1ccc(CN2C(=O)CSCC2(C)C(=O)Nc2ccc3c(c2)OCCO3)cc1 (centres undefined) | . | . | . | 21.1 | . | . | . | . | . | . | .
CSc1ccc(/C=N/Nc2ccc(Cl)c(C(=O)O)c2)cc1 | -5.9 | -3.9 | 76.3* | -69.3 | 77.1* | -19.3 | -27.9 | 90.8* | 99.8* | 25.0 | 92.1*
Cc1cccc(NC(=O)Nc2cccc(F)c2)n1 | 8.1 | 12.4 | 3.3 | 16.4 | -3.7 | 13.8 | . | . | . | . | .
Cc1ccc(NC(=O)c2ncn(CCCNCC3CCCCC3)n2)cc1C | . | . | . | -4.7 | . | . | . | . | . | . | .
COc1ccc([C@H]2CC(=O)C[C@@H](CCn3cc(CCc4ccccc4)nn3)O2)cc1 | . | . | . | 8.1 | . | . | . | . | . | . | .
CCc1nnc2c3cnn(-c4ccccc4)c3ncn12 | -1.5 | -1.4 | -3.6 | -235.4 | -7.5 | 9.3 | . | . | . | . | .
O=C(CCCN1C(=O)/C(=C/c2ccccc2)SC1=S)Nc1ccc(C(=O)O)c(O)c1 | 10.2 | 19.6 | 79.0* | 17.8 | 72.6* | -12.8 | 73.2* | 72.0* | 83.5* | 31.9 | 76.4*
Cc1cc(C)c2sc(NC(=O)c3ccc([N+](=O)[O-])o3)nc2c1 | 15.0 | 6.8 | 22.6 | -17.9 | 1.9 | -42.3 | . | . | . | . | .
CN(Cc1cnn(-c2ccc(F)cc2)c1)C(=O)[C@H]1O[C@@H](n2cnc3c(N)ncnc32)[C@H](O)[C@@H]1O | . | . | . | 19.0 | . | . | . | . | . | . | .
SMILES | Apaf-1 inh | SENP7 block | SENP6 block | SENP8 block-1 | SENP8 block-2 | UBC13 polyUb | SENP8 confirm | SENP6 confirm | SENP7 conf | Casp3 SENP sel | Luc interf
COc1ccc2c(c1)CC/C(=C/c1ccco1)C2=O | 0.9 | -4.9 | 90.6* | -71.6 | 82.8* | -26.6 | 96.3* | 97.0* | 101.5* | 91.5* | 93.7*
COC(=O)c1ccc2nc(-c3ccc(F)cc3)c(CC3CCCCC3)n2c1 | . | . | . | -404.9 | . | . | . | . | . | . | .
S=C(SSC(=S)N1CCOCC1)N1CCOCC1 | . | . | . | 12.9 | . | . | . | . | . | . | .
O=C(NC1CCCC1)C1c2ccccc2OCC(=O)N1Cc1ccc2c(c1)OCO2 (centres undefined) | . | . | . | 19.3 | . | . | . | . | . | . | .
COc1cccc(C(=O)NC(=S)Nc2ccc(N(C)C)cc2)c1 | 7.8 | 27.6 | 56.8* | 18.8 | 32.0 | 9.5 | 47.5 | 56.6* | 77.9* | 38.8 | 23.8
CCC(=O)N1CCCC(C(=O)Nc2ccc3cn[nH]c3c2)CC1 (centres undefined) | . | . | . | -2.3 | . | . | . | . | . | . | .
O=C(c1ccccc1)c1nnc(-c2ccccc2F)o1 | 5.7 | 96.5* | 85.3* | 37.4 | 90.2* | -4.3 | 78.6* | 95.5* | 98.9* | 89.7* | 31.0
C/C(=N\NC(=O)c1ccc2ccccc2c1)c1cccs1 | -1.6 | 83.3* | 84.1* | -4.1 | 69.9* | 1.2 | 54.2* | 52.8* | 92.8* | 84.1* | 10.3
C[C@H]1CNC(=O)c2c(C(=O)Nc3ccc(CNC(=O)OC(C)(C)C)cc3)ncn21 | . | . | . | -2.1 | . | . | . | . | . | . | .
CC(C)CC(N)c1csc(Nc2ccc(C(F)(F)F)cn2)n1 (centres undefined) | . | . | . | -67.7 | . | . | . | . | . | . | .
OCCCNc1ncnc2c1ncn2[C@H]1CN(Cc2ccc(Cl)cc2)C[C@@H](CO)O1 | . | . | . | 19.2 | . | . | . | . | . | . | .
CCn1c(COc2ccccc2OC)nc2ccccc21 | -1.2 | -3.2 | 8.8 | 7.9 | -10.9 | 2.5 | . | . | . | . | .
Cc1ccc(NC(CC(=O)c2ccccc2)C(=O)O)cc1Cl (centres undefined) | -3.1 | 65.1* | -7.9 | -33.5 | 73.7* | -9.1 | -11.5 | 8.1 | 17.7 | 35.5 | 18.8

High-throughput results (PubChem BioAssay)
